Published values of several laboratories.
Lines come from different studies, so protocols differ.
Target: Mitogen-activated protein kinase 13 (MAPK13, Homo sapiens, UniProt O15264)
Sequence (O15264 1-365, as in one of the studies): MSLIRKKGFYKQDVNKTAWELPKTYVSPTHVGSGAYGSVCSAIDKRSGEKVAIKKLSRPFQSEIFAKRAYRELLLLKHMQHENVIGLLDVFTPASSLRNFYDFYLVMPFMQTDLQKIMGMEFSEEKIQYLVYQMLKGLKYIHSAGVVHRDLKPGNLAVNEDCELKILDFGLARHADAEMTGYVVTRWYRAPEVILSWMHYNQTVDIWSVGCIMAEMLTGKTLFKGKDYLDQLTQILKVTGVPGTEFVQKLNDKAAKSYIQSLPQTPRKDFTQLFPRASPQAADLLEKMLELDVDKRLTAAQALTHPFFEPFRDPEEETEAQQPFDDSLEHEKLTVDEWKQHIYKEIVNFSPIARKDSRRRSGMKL

The remaining binding of `N#CC1(c2ccccn2)CCN(Cc2cc(C(=O)O)c(=O)n3ccccc23)CC1` is reported as 100% (cell-free assay; competition with immobilised ligand; 1 µM).
With `CC(C)(C)c1cc(C=C(C#N)C#N)cc(Br)c1O` the remaining activity was 98.5% (enzyme activity; inhibitor; 0.5 µM).
`Cc1nn(C)cc1-c1nc2c(N3CCN(Cc4ccc(Cl)cc4)CC3)c(Cl)cnc2[nH]1` gave a remaining binding of 100% (binding; competition with immobilised ligand; 1 µM).
With `Cn1cc(-c2cc(F)cc(N3CCn4c(cc5c4CCCC5)C3=O)c2CO)cc(Nc2ccc(N3CCN(C4COC4)CC3)cn2)c1=O` the inhibition was 15% (enzyme activity; inhibitor; 0.1 µM).
`COc1cc(Nc2ncc(F)c(Nc3ccc4c(n3)NC(=O)C(C)(C)O4)n2)cc(OC)c1OC` gave an inhibition of 100% (binding; competition with immobilised ligand; 10 µM).
`Cn1cncc1[C@](O)(COc1ccc(C#N)cc1-c1ccc(OC(F)(F)F)cc1)c1ccc(C#N)cc1` has a remaining binding of 87% (cell-free assay; competition with immobilised ligand; 1 µM).
The remaining signal of `O=c1[nH]c2ccccc2n1C1CCN(Cc2ccc(-c3[nH]c4cc5ncnc5cc4nc3-c3ccccc3)cc2)CC1` is reported as 102% (cell-free assay; 0.5 µM).
The inhibition of `Cn1cc(-c2cccc(N3CCc4c(sc5c4CC(C)(C)C5)C3=O)c2CO)cc(Nc2ccncn2)c1=O` is reported as 5% (enzyme activity; inhibitor; 1 µM).
The remaining binding of `COc1ncccc1-c1cnn2ccc(N3CCN(C(=O)OC(C)C)CC3)nc12` is reported as 100% (binding; competition with immobilised ligand; 1 µM).
